Values after ≈ are worked out from the molar mass of the structure shown.
Tests used:
Homo sapiens [1] = organism: Homo sapiens; test: In vitro inhibition of collagen-induced human platelet aggregation.; assay type: functional, organism-based
Outline: (§1)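 Human venous blood citrated with 10% v/v sodium citrate (3.8%); platelet-rich plasma spun at 300g, 10 min, 4 °C, used within 2 h. Compound in Me2SO (1% final) preincubated 10 min at room temperature; aggregation triggered by collagen 0.02 mg/mL final or ADP 0.85 μg/mL final; maximum rate read in Born aggregometer. EC50 from log dose–effect regression with 95% confidence limits.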

Rattus norvegicus [2] = test: Activity relative to dihydralazine for in vitro hypotensive activity in anesthetized rats; assay type: functional; conditions: in the assay text read “in vivo” for “in vitro”
Outline: (§2)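 Male Sprague-Dawley rats, 230-280 g, urethane-anesthetized (ip); carotid arterial pressure recorded continuously by pressure transducer. Compounds given ip at 2 mL/kg. ED20, dose lowering mean carotid pressure by 20%, from log dose–effect regression; dihydralazine as reference.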

Rattus norvegicus [3] = test: Ex vivo inhibition of collagen-induced rat platelet aggregation after peroral administration; assay type: functional; conditions: po
Outline: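 Male Sprague-Dawley rats, 200-250 g, dosed orally, three rats per dose. Blood drawn by heart puncture under ether 1 h post-dose; platelet-rich plasma prepared by centrifugation; aggregation induced with collagen 0.02 mg/mL final, maximum rate read in Born aggregometer.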

Homo sapiens [4] = organism: Homo sapiens; test: Relative activity (compared to acetylsalicylic acid) for in vitro inhibition of collagen-induced human platelet aggregation; assay type: functional
[5] = In vitro inhibition of collagen induced aggregation of human plateles and the ratio of ED33 to EC50 was reported; assay type: functional
Outline: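 Ratio of oral ED33 (male Sprague-Dawley rats, 3 per dose, blood taken 1 h post-dose, collagen-triggered aggregation) to in vitro EC50 (human citrated platelet-rich plasma, 10 min room-temperature preincubation in 1% Me2SO, collagen 0.02 mg/mL final, regression-derived).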

Homo sapiens [6] = organism: Homo sapiens; test: In vitro inhibition of ADP-induced human platelet aggregation; assay type: functional; outline: as §1
Rattus norvegicus [7] = organism: Rattus norvegicus; test: Relative activity in rats based on acetylsalicylic acid; assay type: functional
Rattus norvegicus [8] = test: In vitro hypotensive activity in anesthetized rats after intraperitoneal administration.; assay type: functional; conditions: ip, in the assay text read “In vivo” for “In vitro”; outline: as §2
Rattus norvegicus [9] = test: In vivo hypotensive activity in anesthetized rats after intravenous administration.

EC50 (Homo sapiens [1]) [µg/mL] | EC50 (Homo sapiens [6]; Homo sapiens, read-out: EC50) [µg/mL] | EC50 (Homo sapiens [1]; Homo sapiens, read-out: EC50) [µg/mL] | EC50 (Homo sapiens [6]) [µg/mL] | SMILES | Relative activity (Rattus norvegicus [2]) | ED33 (Rattus norvegicus [3]) [mg/kg] | Relative activity (Homo sapiens [4]) | Ratio [5] | Relative activity (Rattus norvegicus [7]) | ED20 (Rattus norvegicus [8]) [mg/kg] | ED20 (Rattus norvegicus [9]) [mg/kg]
494 (≈ 2740 µM) | – | – | – | CC(=O)Oc1ccccc1C(=O)O [ASPIRIN] | 1 | 233 | 1 | 0.47 | – | – | –
– | 0.099 (≈ 0.337 µM) | – | – | CC(Cl)C(=O)Nc1ccc(C2=NNC(=O)CC2C)cc1 (stereo unspecified) [AMIPIZONE] | 41.7 | 0.63 | 15936 | 20.3 | 370 | 0.0081 | –
– | 0.0174 (≈ 0.0494 µM) | 0.00165 (≈ 0.00468 µM) | – | CCCCC[C@H](O)/C=C/[C@@H]1[C@H]2C/C(=C/CCCC(=O)O)O[C@H]2C[C@H]1O [EPOPROSTENOL] | – | – | 299394 | – | – | – | 0.00067
– | > 46.4 | > 46.4 | – | O=C1CCC(c2ccc(NC(=O)CCCCl)cc2)=NN1 | <0.34 | – | <11 | – | – | > 1 | –
– | 11.4 (≈ 37 µM) | 9.24 (≈ 30 µM) | – | CC(C)(CCl)C(=O)Nc1ccc(C2=NNC(=O)CC2)cc1 | <0.34 | – | 54 | – | – | > 1 | –
– | 43.8 (≈ 216 µM) | 46.9 (≈ 231 µM) | – | CC1CC(c2ccc(N)cc2)=NNC1=O (stereo unspecified) | <0.34 | – | 11 | – | – | > 1 | –
– | > 46.4 | > 46.4 | – | CC(=O)Nc1cccc(C2=NNC(=O)CC2)c1 | <0.34 | – | <11 | – | – | > 1 | –
– | 2.64 (≈ 9.66 µM) | 3.34 (≈ 12.2 µM) | – | CCCCC(=O)Nc1ccc(C2=NNC(=O)CC2)cc1 | 0.34 | – | 148 | – | – | 1 | –
– | 1.47 (≈ 5 µM) | 3.16 (≈ 10.8 µM) | – | CCC(Cl)C(=O)Nc1ccc(C2=NNC(=O)CC2)cc1 (stereo unspecified) | 0.91 | – | 156 | – | – | 0.37 | –
– | 1 (≈ 4.32 µM) | 1.09 (≈ 4.71 µM) | – | CC(=O)Nc1ccc(C2=NNC(=O)CC2)cc1 | 1.69 | – | 453 | – | – | 0.2 | –
– | > 46.4 | > 46.4 | – | CN1N=C(c2ccc(N)cc2)CCC1=O | <0.34 | – | <11 | – | – | > 1 | –
– | 32.9 (≈ 112 µM) | 33.8 (≈ 115 µM) | – | CC(Cl)C(=O)Nc1ccc(C2=NNC(=O)C(C)C2)cc1 (stereo unspecified) | <0.34 | – | 15 | – | – | > 1 | –
– | ~21.5 | ~4.64 | – | C=CCNCC(=O)Nc1ccc(C2=NNC(=O)CC2)cc1.Cl | <0.34 | – | ~107 | – | – | > 1 | –
– | 4.78 (≈ 15.5 µM) | 3.29 (≈ 10.7 µM) | – | CC(Cl)CC(=O)Nc1ccc(C2=NNC(=O)CC2C)cc1 (stereo unspecified) | 1.81 | – | 150 | – | – | 0.187 | –
200 (≈ 559 µM) | – | – | – | COc1ccc2c(c1)c(CC(=O)O)c(C)n2C(=O)c1ccc(Cl)cc1 [INDOMETHACIN] | – | – | 2.47 | – | – | – | –
– | 0.15 (≈ 0.536 µM) | – | – | CC1CC(=O)NN=C1c1ccc(NC(=O)CCl)cc1 (stereo unspecified) | 2.25 | 12.2 | – | 111 | 19.1 | 0.15 | –
– | 0.64 (≈ 2.61 µM) | 0.74 (≈ 3.02 µM) | – | CCC(=O)Nc1ccc(C2=NNC(=O)CC2)cc1 | 5.63 | 41.6 | 668 | 56.3 | 5.6 | 0.06 | –
– | > 46.4 | > 46.4 | – | CC(=O)Nc1ccc(C2=NN(C)C(=O)CC2)cc1 | 0.34 | – | <11 | – | – | 1 | –
– | 21.9 (≈ 78.3 µM) | 6.31 (≈ 22.6 µM) | – | CC1CC(c2ccc(NC(=O)CCl)cc2)=NNC1=O (stereo unspecified) | <0.34 | – | 78 | – | – | > 1 | –
– | ~21.5 | ~21.5 | – | CCC(C)NCC(=O)Nc1ccc(C2=NNC(=O)CC2)cc1.Cl (stereo unspecified) | <0.34 | – | ~23 | – | – | > 1 | –
– | 0.26 (≈ 0.769 µM) | – | – | CC(Br)C(=O)Nc1ccc(C2=NNC(=O)CC2C)cc1 (stereo unspecified) | 0.85 | 8.18 | – | 14.1 | 28.5 | 0.4 | –
– | 1.63 (≈ 5.3 µM) | 1.66 (≈ 5.39 µM) | – | CC1CC(=O)NN=C1c1ccc(NC(=O)CCCCl)cc1 (stereo unspecified) | – | – | 298 | – | – | 0.32 | –

EC50 (Homo sapiens [1]) [µg/mL] | EC50 (Homo sapiens [6]; Homo sapiens, read-out: EC50) [µg/mL] | EC50 (Homo sapiens [1]; Homo sapiens, read-out: EC50) [µg/mL] | EC50 (Homo sapiens [6]) [µg/mL] | SMILES | Relative activity (Rattus norvegicus [2]) | ED33 (Rattus norvegicus [3]) [mg/kg] | Relative activity (Homo sapiens [4]) | Ratio [5] | Relative activity (Rattus norvegicus [7]) | ED20 (Rattus norvegicus [8]) [mg/kg] | ED20 (Rattus norvegicus [9]) [mg/kg]
– | 0.28 (≈ 0.87 µM) | – | – | CC1CC(=O)NN=C1c1ccc(NC(=O)C(C)(C)CCl)cc1 (stereo unspecified) | 0.55 | 5 | 1051 | 10.6 | 46.6 | 0.61 | –
– | 0.45 (≈ 1.61 µM) | 0.28 (≈ 1 µM) | – | CC(Cl)C(=O)Nc1ccc(C2=NNC(=O)CC2)cc1 (stereo unspecified) | 0.64 | 22.6 | 1764 | 82.7 | 10.3 | 0.53 | –
– | 0.98 (≈ 3.5 µM) | 0.9 (≈ 3.22 µM) | – | O=C1CCC(c2ccc(NC(=O)CCCl)cc2)=NN1 | <0.34 | 41.7 | 549 | 46.3 | 5.6 | > 1 | –
– | 0.16 (≈ 0.545 µM) | – | – | CC1CC(=O)NN=C1c1ccc(NC(=O)CCCl)cc1 (stereo unspecified) | 7.68 | 47.5 | 1647 | 158 | 4.9 | 0.044 | –
– | 1.44 (≈ 5.55 µM) | 1.45 (≈ 5.59 µM) | – | CCCC(=O)Nc1ccc(C2=NNC(=O)CC2)cc1 | 0.74 | – | 341 | – | – | 0.46 | –
– | 0.33 (≈ 0.937 µM) | – | – | CC1CC(=O)NN=C1c1ccc(NC(=O)C(C)(C)Br)cc1 (stereo unspecified) | 0.12 | 3.49 | – | 3.9 | 66.8 | 2.93 | –
– | 46.4 (≈ 245 µM) | 14.8 (≈ 78.2 µM) | – | Nc1ccc(C2=NNC(=O)CC2)cc1 | 1.88 | – | 33 | – | – | 0.18 | –
– | 0.39 (≈ 1.47 µM) | – | – | O=C1CCC(c2ccc(NC(=O)CCl)cc2)=NN1 | 0.91 | 15.7 | 1976 | 62.8 | 14.8 | 0.37 | –
– | 0.052 (≈ 0.148 µM) | – | – | CCC(Br)C(=O)Nc1ccc(C2=NNC(=O)CC2C)cc1 (stereo unspecified) | 0.23 | 2.58 | – | 9.6 | 90.3 | 1.49 | –
– | 0.5 (≈ 1.37 µM) | – | – | CC1CC(=O)NN=C1c1ccc(NC(=O)C(C)(C)CBr)cc1 (stereo unspecified) | 0.99 | 3.5 | 1123 | 8 | 66.6 | 0.34 | –
– | ~46.4 | ~10 | – | CCCNCC(=O)Nc1ccc(C2=NNC(=O)CC2)cc1.Cl | <0.34 | – | ~49 | – | – | > 1 | –
149 (≈ 783 µM) | – | – | 310 (≈ 1630 µM) | N/N=c1\[nH][nH]/c(=N\N)c2ccccc12 [DIHYDRALAZINE] | 1 | – | 3 | – | – | 0.34 | –
– | > 46.4 | > 46.4 | – | CN1N=C(c2ccc(NC(=O)CCl)cc2)CCC1=O | <0.34 | – | <11 | – | – | > 1 | –
– | 0.035 (≈ 0.114 µM) | 0.069 (≈ 0.224 µM) | – | CCC(Cl)C(=O)Nc1ccc(C2=NNC(=O)CC2C)cc1 (stereo unspecified) | 0.52 | 0.66 | 7159 | 9.6 | 353 | 0.65 | –
– | 46.4 (≈ 189 µM) | 46.4 (≈ 189 µM) | – | CC(=O)Nc1ccc(C2=NNC(=O)C(C)C2)cc1 (stereo unspecified) | <0.34 | – | 11 | – | – | > 1 | –
– | ~46.4 (≈ 147 µM) | ~21.5 (≈ 68 µM) | – | O=C1CCC(c2ccc(NC(=O)CN3CCOCC3)cc2)=NN1 | <0.34 | – | ~23 | – | – | > 1 | –
– | > 46.4 | > 46.4 | – | C[N+]1(CC(=O)Nc2ccc(C3=NNC(=O)CC3)cc2)CCCC1.[Cl-] | <0.34 | – | <11 | – | – | > 1 | –
– | ~10 | ~10 | – | CCN(CC)CC(=O)Nc1ccc(C2=NNC(=O)CC2)cc1.Cl | <0.34 | – | ~49 | – | – | > 1 | –
– | ~46.4 | ~21.5 | – | CC(C)NCC(=O)Nc1ccc(C2=NNC(=O)CC2)cc1.Cl | <0.34 | – | ~23 | – | – | > 1 | –
– | 3.74 (≈ 17.2 µM) | 5.27 (≈ 24.3 µM) | – | O=CNc1ccc(C2=NNC(=O)CC2)cc1 | 1.06 | – | 94 | – | – | 0.32 | –
– | > 46.4 | > 46.4 | – | Nc1cccc(C2=NNC(=O)CC2)c1 | <0.34 | – | <11 | – | – | > 1 | –

Source: ChEMBL document CHEMBL1122226, “6-Aryl-4,5-dihydro-3(2H)-pyridazinones. A new class of compounds with platelet aggregation inhibiting and hypotensive activities” (J Med Chem, 1983)
